Laboratory results published in ChEMBL document CHEMBL5620393, “New aryl and acylsulfonamides as state-dependent inhibitors of Nav1.3 voltage-gated sodium channel” (Eur J Med Chem, 2023).
Calls of active or inactive are those of the source. The calls are words filed in the database; no cut-off is given here.

Experiments:
[1] = target: T1, Sodium channel protein type 5 subunit alpha (Homo sapiens, UniProt Q14524); assay: Inhibition of human Nav1.5 expressed in CHO cells under tonic pulse 1 by automated patch clamp electrophysiology analysis; type: cell-based
[2] = target: T2, Sodium channel protein type 9 subunit alpha (Homo sapiens, UniProt Q15858); assay: Inhibition of human Nav1.7 expressed in CHO cells under resting state by automated patch clamp electrophysiology analysis; type: cell-based
[3] = target: T2, Sodium channel protein type 9 subunit alpha; assay: Inhibition of human Nav1.7 expressed in CHO cells under inactivated state by automated patch clamp electrophysiology analysis; type: cell-based
[4] = target: T1, Sodium channel protein type 5 subunit alpha; assay: Inhibition of human Nav1.5 expressed in CHO cells under resting state by automated patch clamp electrophysiology analysis; type: cell-based
[5] = target: T1, Sodium channel protein type 5 subunit alpha; assay: Inhibition of human Nav1.5 expressed in CHO cells under inactivated state by automated patch clamp electrophysiology analysis; type: cell-based
[6] = target: T1, Sodium channel protein type 5 subunit alpha; assay: Inhibition of human Nav1.5 expressed in Xenopus laevis oocytes at closed state at 1 uM by two electrode voltage-clamp assay; type: cell-based; conditions: oocyte
How it was run: (§1)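 TEVC on Nav channels expressed in Xenopus laevis oocytes. Each oocyte was injected with 50 nL cRNA at 1 ng/nL and recorded 1–4 days later at 18–22 °C. Bath (mM): NaCl 96, KCl 2, CaCl2 1.8, MgCl2 2, HEPES 5, pH 7.4. Electrodes held 3 M KCl at 0.8–1.5 MΩ. Compound tested at 1 μM. Mean ± SD, n ≥ 5.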

[7] = target: T1, Sodium channel protein type 5 subunit alpha; assay: Inhibition of human Nav1.5 expressed in CHO cells by automated patch clamp electrophysiology analysis
[8] = target: T3, Sodium channel protein type 3 subunit alpha (Homo sapiens, UniProt Q9NY46); assay: Inhibition of human Nav1.3 expressed in CHO cells under resting state by automated patch clamp electrophysiology analysis; type: cell-based
[9] = target: T3, Sodium channel protein type 3 subunit alpha; assay: Inhibition of human Nav1.3 expressed in CHO cells under inactivated state by automated patch clamp electrophysiology analysis; type: cell-based
[10] = target: Sodium channel protein type 1 subunit alpha (Homo sapiens) (UniProt P35498); assay: Inhibition of human Nav1.1 expressed in Xenopus laevis oocytes at closed state at 1 uM by two electrode voltage-clamp assay; type: cell-based; conditions: Oocyte; how it was run: as §1
[11] = target: Sodium channel protein type 2 subunit alpha (Rattus norvegicus) (UniProt P04775); assay: Inhibition of rat Nav1.2 expressed in Xenopus laevis oocytes at closed state at 1 uM by two electrode voltage-clamp assay; type: cell-based; conditions: Oocyte; how it was run: as §1
[12] = target: Sodium channel protein type 4 subunit alpha (Rattus norvegicus) (UniProt P15390); assay: Inhibition of rat Nav1.4 expressed in Xenopus laevis oocytes at closed state at 1 uM by two electrode voltage-clamp assay; type: cell-based; conditions: Oocyte; how it was run: as §1
[13] = target: Sodium channel protein type 8 subunit alpha (Mus musculus) (UniProt Q9WTU3); assay: Inhibition of mouse Nav1.6 expressed in Xenopus laevis oocytes at closed state at 1 uM by two electrode voltage-clamp assay; type: cell-based; conditions: Oocyte; how it was run: as §1
[14] = target: T2, Sodium channel protein type 9 subunit alpha; assay: Inhibition of human Nav1.7 expressed in Xenopus laevis oocytes at closed state at 1 uM by two electrode voltage-clamp assay; type: cell-based; conditions: Oocyte; how it was run: as §1
[15] = target: Sodium channel protein type 10 subunit alpha (Homo sapiens) (UniProt Q9Y5Y9); assay: Inhibition of human Nav1.8 expressed in Xenopus laevis oocytes at closed state at 1 uM by two electrode voltage-clamp assay; type: cell-based; conditions: Oocyte; how it was run: as §1
[16] = target: Sodium channel protein type 3 subunit alpha (Rattus norvegicus) (UniProt P08104); assay: Inhibition of rat Nav1.3 expressed in Xenopus laevis oocytes at 1 uM under inactivated state by two electrode voltage-clamp assay relative to control; type: cell-based; conditions: Oocyte; how it was run: as §1

Sodium channel protein type 10 subunit alpha (Homo sapiens), sequence (Q9Y5Y9 whole entry, looked up): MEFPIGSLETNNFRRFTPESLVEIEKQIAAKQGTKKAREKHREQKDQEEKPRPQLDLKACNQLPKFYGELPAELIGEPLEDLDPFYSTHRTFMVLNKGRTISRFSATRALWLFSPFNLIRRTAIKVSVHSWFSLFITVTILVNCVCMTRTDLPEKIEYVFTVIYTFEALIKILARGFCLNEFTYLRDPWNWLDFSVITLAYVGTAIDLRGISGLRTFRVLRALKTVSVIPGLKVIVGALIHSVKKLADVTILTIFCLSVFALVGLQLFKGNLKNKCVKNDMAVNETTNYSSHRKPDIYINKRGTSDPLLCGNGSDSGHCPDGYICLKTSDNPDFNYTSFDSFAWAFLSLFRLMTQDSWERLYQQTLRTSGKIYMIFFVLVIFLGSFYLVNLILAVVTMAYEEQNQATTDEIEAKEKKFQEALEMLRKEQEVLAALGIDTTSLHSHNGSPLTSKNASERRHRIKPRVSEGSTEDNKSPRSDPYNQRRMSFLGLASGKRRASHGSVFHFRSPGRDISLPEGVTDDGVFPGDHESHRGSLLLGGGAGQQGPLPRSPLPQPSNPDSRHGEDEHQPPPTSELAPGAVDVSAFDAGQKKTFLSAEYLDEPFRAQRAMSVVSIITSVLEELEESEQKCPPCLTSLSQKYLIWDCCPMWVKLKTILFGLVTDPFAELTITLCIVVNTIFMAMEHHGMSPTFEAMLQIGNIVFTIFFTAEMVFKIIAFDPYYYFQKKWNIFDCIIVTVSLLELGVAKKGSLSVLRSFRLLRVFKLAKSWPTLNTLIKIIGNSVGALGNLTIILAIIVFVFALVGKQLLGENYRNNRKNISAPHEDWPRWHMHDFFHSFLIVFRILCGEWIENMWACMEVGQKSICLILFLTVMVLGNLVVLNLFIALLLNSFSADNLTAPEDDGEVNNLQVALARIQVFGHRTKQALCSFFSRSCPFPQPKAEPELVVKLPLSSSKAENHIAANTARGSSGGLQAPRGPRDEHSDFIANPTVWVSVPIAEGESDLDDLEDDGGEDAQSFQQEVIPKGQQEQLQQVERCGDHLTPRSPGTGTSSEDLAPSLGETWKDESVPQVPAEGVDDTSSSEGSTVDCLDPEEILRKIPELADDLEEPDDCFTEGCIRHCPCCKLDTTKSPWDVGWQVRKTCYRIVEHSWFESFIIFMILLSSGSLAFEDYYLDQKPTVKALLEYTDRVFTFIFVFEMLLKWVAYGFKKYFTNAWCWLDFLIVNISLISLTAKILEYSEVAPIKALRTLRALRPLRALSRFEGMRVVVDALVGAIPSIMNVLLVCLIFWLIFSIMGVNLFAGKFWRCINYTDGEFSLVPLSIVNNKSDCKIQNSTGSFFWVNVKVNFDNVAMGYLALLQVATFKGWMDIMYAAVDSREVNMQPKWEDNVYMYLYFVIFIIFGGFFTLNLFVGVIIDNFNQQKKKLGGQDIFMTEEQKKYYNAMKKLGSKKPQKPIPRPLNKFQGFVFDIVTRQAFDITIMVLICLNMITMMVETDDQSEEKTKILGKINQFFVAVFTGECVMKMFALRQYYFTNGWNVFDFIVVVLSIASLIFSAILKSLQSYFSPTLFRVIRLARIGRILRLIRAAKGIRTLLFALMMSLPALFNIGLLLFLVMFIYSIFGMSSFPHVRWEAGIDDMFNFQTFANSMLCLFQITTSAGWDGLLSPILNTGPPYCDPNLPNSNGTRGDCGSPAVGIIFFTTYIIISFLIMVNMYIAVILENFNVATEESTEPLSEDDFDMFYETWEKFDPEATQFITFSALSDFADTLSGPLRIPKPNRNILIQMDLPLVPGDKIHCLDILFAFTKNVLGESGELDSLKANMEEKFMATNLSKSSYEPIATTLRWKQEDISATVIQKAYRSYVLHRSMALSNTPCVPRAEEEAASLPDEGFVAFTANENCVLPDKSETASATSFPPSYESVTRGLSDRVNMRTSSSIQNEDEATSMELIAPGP
Sodium channel protein type 8 subunit alpha (Mus musculus), sequence (Q9WTU3 whole entry): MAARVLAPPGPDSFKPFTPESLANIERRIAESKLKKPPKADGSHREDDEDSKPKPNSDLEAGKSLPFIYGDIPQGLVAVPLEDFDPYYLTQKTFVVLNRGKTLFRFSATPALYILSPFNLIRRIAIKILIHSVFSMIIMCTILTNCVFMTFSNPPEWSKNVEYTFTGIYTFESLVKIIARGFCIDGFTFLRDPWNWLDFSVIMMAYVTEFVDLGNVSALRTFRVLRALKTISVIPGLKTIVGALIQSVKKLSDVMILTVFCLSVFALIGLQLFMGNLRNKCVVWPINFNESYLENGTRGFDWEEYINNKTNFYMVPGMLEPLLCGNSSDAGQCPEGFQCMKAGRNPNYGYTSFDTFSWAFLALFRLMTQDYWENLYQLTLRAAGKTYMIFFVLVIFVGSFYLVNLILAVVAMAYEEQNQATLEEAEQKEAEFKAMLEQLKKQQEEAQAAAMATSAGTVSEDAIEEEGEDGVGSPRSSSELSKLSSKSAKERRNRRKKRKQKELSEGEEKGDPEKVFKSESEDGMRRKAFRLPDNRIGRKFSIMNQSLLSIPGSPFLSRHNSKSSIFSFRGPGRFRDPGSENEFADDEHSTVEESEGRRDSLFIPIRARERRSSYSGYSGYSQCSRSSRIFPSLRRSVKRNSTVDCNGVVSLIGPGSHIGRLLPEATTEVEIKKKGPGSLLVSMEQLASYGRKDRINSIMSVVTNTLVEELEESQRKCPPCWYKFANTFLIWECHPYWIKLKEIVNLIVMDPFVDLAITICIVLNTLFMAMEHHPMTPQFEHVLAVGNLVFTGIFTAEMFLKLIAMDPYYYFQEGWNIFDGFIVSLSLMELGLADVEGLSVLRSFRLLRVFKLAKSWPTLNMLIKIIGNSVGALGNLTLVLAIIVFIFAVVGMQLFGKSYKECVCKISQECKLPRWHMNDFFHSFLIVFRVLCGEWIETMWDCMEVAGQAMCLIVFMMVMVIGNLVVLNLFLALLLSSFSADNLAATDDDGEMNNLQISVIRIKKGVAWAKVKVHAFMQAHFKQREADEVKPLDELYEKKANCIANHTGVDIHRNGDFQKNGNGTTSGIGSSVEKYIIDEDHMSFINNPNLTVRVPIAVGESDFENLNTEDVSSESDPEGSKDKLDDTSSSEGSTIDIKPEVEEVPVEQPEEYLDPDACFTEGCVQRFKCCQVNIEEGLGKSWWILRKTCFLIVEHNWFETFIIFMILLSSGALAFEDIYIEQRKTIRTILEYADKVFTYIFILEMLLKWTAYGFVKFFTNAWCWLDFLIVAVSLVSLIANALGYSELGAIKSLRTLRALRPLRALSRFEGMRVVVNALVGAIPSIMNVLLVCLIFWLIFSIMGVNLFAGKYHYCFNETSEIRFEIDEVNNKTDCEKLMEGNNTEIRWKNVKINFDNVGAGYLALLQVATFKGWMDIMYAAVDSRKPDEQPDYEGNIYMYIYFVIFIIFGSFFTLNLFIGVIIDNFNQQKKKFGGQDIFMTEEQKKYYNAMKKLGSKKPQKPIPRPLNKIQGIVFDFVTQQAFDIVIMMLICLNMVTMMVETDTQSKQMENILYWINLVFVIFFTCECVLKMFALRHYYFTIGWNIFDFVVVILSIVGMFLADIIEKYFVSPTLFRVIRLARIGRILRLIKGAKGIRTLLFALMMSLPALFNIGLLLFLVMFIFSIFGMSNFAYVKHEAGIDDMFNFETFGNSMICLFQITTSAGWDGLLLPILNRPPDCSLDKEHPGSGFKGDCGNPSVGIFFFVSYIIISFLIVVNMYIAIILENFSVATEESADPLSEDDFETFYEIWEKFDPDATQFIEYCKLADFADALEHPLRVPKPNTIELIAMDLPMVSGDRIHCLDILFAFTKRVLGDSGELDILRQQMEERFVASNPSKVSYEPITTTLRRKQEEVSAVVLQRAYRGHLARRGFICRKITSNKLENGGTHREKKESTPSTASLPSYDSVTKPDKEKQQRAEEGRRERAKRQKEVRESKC

| SMILES | IC50 [1] [µM] | inhibition (INH) [6] | IC50 [7] [µM] | IC50 [8] [µM] | IC50 [9] [µM] | further results |
| --- | --- | --- | --- | --- | --- | --- |
| O=C(Nc1ccc(S(=O)(=O)Nc2nccs2)cc1)c1cccn1Cc1ccc(Cl)cc1 | > 30 | Not Active | > 30 | – | – | IC50 [2]: > 30 µM; IC50 [3]: 8.4 µM; IC50 [4]: > 30 µM; IC50 [5]: 3.7 µM |
| O=C(Nc1ccc(S(=O)(=O)Nc2nccs2)cc1)c1cccn1Cc1ccccc1 | > 30 | Not Active | > 30 | – | – | – |
| CC(=O)NS(=O)(=O)c1ccc(NC(=O)c2cc(Br)c(Br)n2Cc2ccccc2)cc1 | – | Not Active | – | – | – | – |
| CC(NS(=O)(=O)c1ccc(C2=CC(c3ccc(Cl)cc3)n3nnnc3N2)cc1)C(=O)O (centres undefined) | – | – | – | > 30 | > 30 | – |
| O=C(Nc1ccc(S(=O)(=O)Nc2nccs2)cc1)c1cc(Br)c(Br)n1Cc1ccccc1 | > 30 | Not Active | > 30 | – | – | IC50 [2]: > 30 µM; IC50 [3]: 7.1 µM; IC50 [4]: > 30 µM; IC50 [5]: 3.5 µM |
| CC1CCCCN1C(=O)c1ccc(NS(=O)(=O)c2ccc3[nH]c(=O)[nH]c3c2)cc1 (centres undefined) | – | – | – | > 30 | > 30 | – |
| O=C(Nc1cccc(S(=O)(=O)Nc2nccs2)c1)c1cccn1Cc1ccc(Cl)cc1 | > 30 | Not Active | > 30 | – | – | – |
| CN(C)S(=O)(=O)NC(=O)c1ccc(NC(=O)[C@@H]2C[C@H]2c2ccccc2)cc1 | – | Not Active | – | – | – | – |
| O=C(Nc1ccc(S(=O)(=O)Nc2nccs2)cc1)[C@@H]1C[C@H]1c1ccccc1 | – | – | – | – | – | IC50 ([8]; cho): 18 µM; IC50 ([9]; cho): 0.056 µM |
| NC1=N[C@H](O)[C@H]2[C@H]3O[C@]4(O)O[C@@H]([C@@H](O)[C@@]2(N1)[C@@H]4O)[C@]3(O)CO [TETRODOTOXIN] | – | – | – | 0.004 | 0.001 | – |
| CC(=O)NS(=O)(=O)c1ccc(NC(=O)c2cccn2Cc2ccc(Cl)cc2)cc1 | – | Not Active | – | – | – | – |
| CC(=O)NS(=O)(=O)c1ccc(NC(=O)CC(C)c2ccccc2)cc1 (centres undefined) | – | – | – | > 30 | 21 | – |
| CN(C)S(=O)(=O)NC(=O)c1ccc(NC(=O)c2cc3ccccc3o2)cc1 | – | Not Active | – | – | – | – |
| CC(=O)NS(=O)(=O)c1ccc(NC(=O)c2cccn2Cc2ccccc2)cc1 | – | – | – | > 30 | 23 | – |
| Cc1nc(-c2c(Cl)cccc2Cl)sc1C(=O)N[C@@H](Cc1ccccc1)C(=O)O | – | Not Active | – | – | – | – |
| CS(=O)(=O)NC(=O)c1ccc(NC(=O)c2cccn2Cc2ccc(Cl)cc2)cc1 | – | Not Active | – | > 30 | > 30 | inhibition [10]: inactive; inhibition [11]: inactive; inhibition [12]: inactive; inhibition [13]: inactive; inhibition [14]: inactive; inhibition [15]: inactive |
| CS(=O)(=O)NC(=O)c1cccc(OC[C@@H]2C[C@H]2c2ccccc2)c1 | > 30 | Not Active | > 30 | > 30 | > 30 | inhibition [10]: inactive; inhibition [11]: inactive; inhibition [12]: inactive; inhibition [13]: inactive; inhibition [14]: inactive; inhibition [15]: inactive |
| CS(=O)(=O)NC(=O)c1ccc(NC(=O)c2cc(Br)c(Br)n2Cc2ccccc2)cc1 | – | Not Active | – | – | – | – |
| CC(=O)NS(=O)(=O)c1ccc(NC(=O)[C@@H]2C[C@H]2c2ccccc2)cc1 | > 30 | Not Active | > 30 | – | – | – |
| CS(=O)(=O)NC(=O)c1ccc(NC(=O)C2CC2c2ccc(F)c(F)c2)cc1 (racemic) | – | Not Active | – | > 30 | > 30 | inhibition [10]: inactive; inhibition [11]: inactive; inhibition [12]: inactive; inhibition [13]: inactive; inhibition [14]: inactive; inhibition [15]: inactive |

| SMILES | IC50 [1] [µM] | inhibition (INH) [6] | IC50 [7] [µM] | IC50 [8] [µM] | IC50 [9] [µM] | further results |
| --- | --- | --- | --- | --- | --- | --- |
| CN(C)S(=O)(=O)NC(=O)c1ccc(NC(=O)c2cccn2Cc2ccc(Cl)cc2)cc1 | – | Not Active | – | – | – | – |
| C[C@@H](Oc1ccc(Cl)cc1)C(=O)Nc1ccc(C(=O)NS(C)(=O)=O)cc1 | – | Not Active | – | – | – | – |
| O=C(Nc1ccc(S(=O)(=O)Nc2nccs2)cc1)c1cc(Br)c(Br)n1-c1ccccc1 | > 30 | Not Active | > 30 | – | – | IC50 [2]: > 30 µM; IC50 [3]: 9.3 µM; IC50 [4]: > 30 µM; IC50 [5]: 3.4 µM |
| CC(CCc1ccc(O)cc1)NC(=O)Nc1ccc(S(=O)(=O)N2CCCC2)cc1 (centres undefined) | – | – | – | > 30 | 20 | – |
| CS(=O)(=O)NC(=O)c1ccc(NC(=O)[C@@H]2C[C@H]2c2ccccc2)cc1 | – | Not Active | – | > 30 | > 30 | inhibition [10]: inactive; inhibition [11]: inactive; inhibition [12]: inactive; inhibition [13]: inactive; inhibition [14]: inactive; inhibition [15]: inactive |
| CN(C)CCC=C1c2ccccc2CCc2ccccc21 [AMITRIPTYLINE] | 11 | – | 6.9 | – | – | IC50 [2]: 10 µM; IC50 [3]: 2.3 µM; IC50 [4]: 20 µM; IC50 [5]: 1.2 µM |
| O=C(Nc1cccc(S(=O)(=O)Nc2nccs2)c1)[C@@H]1C[C@H]1c1ccccc1 | > 30 | Not Active | > 30 | – | – | – |
| O=C(Nc1cccc(S(=O)(=O)Nc2nccs2)c1)c1cccn1Cc1ccccc1 | > 30 | Not Active | > 30 | – | – | – |
| O=C(Nc1ccc(S(=O)(=O)Nc2nccs2)cc1)c1cccn1-c1ccccc1 | > 30 | Not Active | > 30 | – | – | – |
| O=C(Nc1ccc(S(=O)(=O)Nc2nccs2)cc1)C1Cc2cc(Cl)ccc2O1 (centres undefined) | > 30 | Not Active | > 30 | > 30 | 0.24 | inhibition [10]: inactive; inhibition [11]: inactive; inhibition [16]: 21%; inhibition [12]: inactive; inhibition [13]: inactive; inhibition [14]: inactive; inhibition [15]: inactive |
| O=C(Nc1nccs1)c1ccc(NC(=O)[C@@H]2C[C@H]2c2ccccc2)cc1 | > 30 | – | > 30 | – | – | IC50 [2]: > 30 µM; IC50 [3]: > 30 µM; IC50 [4]: > 30 µM; IC50 [5]: > 30 µM |
| CC(=O)NS(=O)(=O)c1ccc(NC(=O)c2cc(Br)c(Br)n2-c2ccccc2)cc1 | – | – | – | > 30 | 19 | – |
| Cc1nn(C)cc1/C=C(\C#N)C(=O)Nc1ccc(S(=O)(=O)Nc2nccs2)cc1 | > 30 | Not Active | > 30 | 26 | 3.8 | inhibition [10]: inactive; inhibition [11]: inactive; inhibition [12]: inactive; inhibition [13]: inactive; inhibition [14]: inactive; inhibition [15]: inactive |
| CS(=O)(=O)NC(=O)c1ccc(NC(=O)c2cc(Br)c(Br)n2-c2ccccc2)cc1 | – | Not Active | – | – | – | – |
| O=C(Nc1cccc(S(=O)(=O)Nc2nccs2)c1)c1cc(Br)c(Br)n1Cc1ccccc1 | > 30 | Not Active | > 30 | – | – | – |
| CC1CCCC(C)N1S(=O)(=O)c1ccc(NS(=O)(=O)c2ccc3c(c2)CC(=O)N3C)cc1 (centres undefined) | – | – | – | > 30 | 28 | – |
| C[C@@H](Oc1ccc(Cl)cc1)C(=O)Nc1ccc(C(=O)NS(=O)(=O)N(C)C)cc1 | – | Not Active | – | – | – | – |
| CS(=O)(=O)NC(=O)c1ccc(OC[C@@H]2C[C@H]2c2ccccc2)cc1 | > 30 | Not Active | > 30 | – | – | – |
| C[C@H](Oc1ccc(Cl)cc1)C(=O)Nc1ccc(C(=O)NS(C)(=O)=O)cc1 | – | Not Active | – | – | – | – |
| CC(Oc1ccc(Cl)cc1)C(=O)Nc1ccc(S(=O)(=O)Nc2nccs2)cc1 (centres undefined) | > 30 | Not Active | > 30 | > 30 | 0.32 | inhibition [10]: inactive; inhibition [11]: inactive; inhibition [16]: 21%; inhibition [12]: inactive; inhibition [13]: inactive; inhibition [14]: inactive; inhibition [15]: inactive |
